Experimental findings from ChEMBL document CHEMBL1129567, “Structure-based design of novel, urea-containing FKBP12 inhibitors” (J Med Chem, 1996) are described below.

Chain of Peptidyl-prolyl cis-trans isomerase FKBP1A (P62942 whole entry): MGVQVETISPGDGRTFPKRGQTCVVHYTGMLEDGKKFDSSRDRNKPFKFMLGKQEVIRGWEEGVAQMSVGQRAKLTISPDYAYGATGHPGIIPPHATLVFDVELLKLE

The assay addresses Peptidyl-prolyl cis-trans isomerase FKBP1A (Homo sapiens, UniProt P62942). The assay can be described thus: Apparent inhibition constant of Wild-type human recombinant FK506 binding protein 12. The settings on record: read-out: Ki app. The gist of the method: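 Wild-type human recombinant FKBP12 (E. coli-expressed, purified), 90 nM, chymotrypsin-coupled continuous spectrophotometric cis-trans isomerase assay with 100 µM cis succinyl-Ala-Leu-Pro-Phe-p-nitroanilide (stock in trifluoroethanol/240 mM LiCl) at 10 or 15 °C. Buffer: 50 mM HEPES pH 8.0, 100 mM NaCl, 100 µM 2-mercaptoethanol, 1% DMSO, 6 mg/mL chymotrypsin. Read for 5 min. Fit to competitive tight-binding equation corrected for uncatalyzed isomerization.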
For `CC(C)(CO)CNC(=O)N1CCCC[C@H]1C(=O)OCc1ccccc1`, the Ki was 8400 nM.
The result for `C=C(C)CNC(=O)N1CCCC[C@H]1C(=O)OCc1ccccc1` reads 7200 nM; that for `COC(=O)[C@@H]1CCC[C@H]2CCN(Cc3ccccc3)C(=O)N21`, 67000 nM; that for `COc1cc(CCCOC(=O)[C@@H]2CCCCN2C(=O)NCC(C)(C)C)cc(OC)c1OC`, 390 nM.
The result for `CCCN1CC[C@@H]2CCC[C@@H](C(=O)OC)N2C1=O` reads 83000 nM; that for `COc1cccc(CCCOC(=O)[C@@H]2CCCCN2C(=O)NCC(C)(C)C)c1`, 370 nM; that for `CC(C)(C)CNC(=O)N1CCCC[C@H]1C(=O)OCCCCc1ccccc1`, 150 nM.
On to `CCCN1CC[C@@H]2CCC[C@@H](C(=O)OCc3ccccc3)N2C1=O`, for which the Ki was determined as 24000 nM.
The result for `CC1(CNC(=O)N2CCCC[C@H]2C(=O)OCc2ccccc2)CCCCC1` reads 550 nM; that for `O=C(OCc1ccccc1)[C@@H]1CCCCN1C(=O)NCc1ccccc1`, 6500 nM.
For `CC1(CNC(=O)N2CCCC[C@H]2C(=O)OCc2ccccc2)CCCC1`, the Ki is 570 nM.
For the compound `CC1(CNC(=O)N2CCCC[C@H]2C(=O)OCCCCc2ccccc2)CCCCC1`, the Ki is 120 nM.
In the case of `O=C(OCc1ccccc1)[C@@H]1CCC[C@H]2CCN(Cc3ccccc3)C(=O)N21`, the Ki was determined as 14000 nM.
In the case of `CC1(CNC(=O)N2CCCC[C@H]2C(=O)OCc2cccc(Oc3ccccc3)c2)CCCCC1`, the Ki is 200 nM.
For `CC(C)(C)CNC(=O)N1CCCC[C@H]1C(=O)OCc1cccc(Oc2ccccc2)c1`, the Ki worked out at 220 nM.
The result for `CC(C)(C)CNC(=O)N1CCCC[C@H]1C(=O)O[C@H](CCc1ccccc1)c1ccccc1` reads 350 nM.
In the case of `CC(C)(C)CNC(=O)N1CCCC[C@H]1C(=O)OCc1ccccc1` it was 790 nM.
